Runt-CBFb FRET: Runt domain-CBFb interaction inhibition. inhibition, % at 20 µM. Q01196+Q13951. 0.46% of 220,000 active. Cerulean-Runt/Venus-CBFb FRET ratio 530/480, 1 h. AID 1496;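 active means inhibition over about 50% at 20 µM in the single-dose screen, limit read from the data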;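 further: 0% = DMSO wells and 100% = excess unlabeled CBFb competitor control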
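Measured by: fluorescence energy transfer, 422 nm excitation, 530/480 nm emission; Assay system: Cerulean-Runt domain; Medium: Tris pH 7.5 buffer with BSA; Measure: loss of energy transfer signal; Controls: 5 µM unlabeled CBFb as full-inhibition high control; Incubation: protein complex preformed 1 h, compound exposure 1 h, room temperature, dark.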
RanGTP-Impb inh: disruptors of Ran-importin-beta complex formation – biochemical, FRET, CFP-Ran, YFP-importin-beta, homogeneous, primary screen; 1.1% of 300,000 active; inhibition, % (test concentration not listed); cell-free CFP-Ran/YFP-importin-beta FRET ratio; AID 2216;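 active means more than half of the replicate wells show a fall in the fluorescence ratio signal beyond about 16%, limit read from the data, passing the limit was not always enough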;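 further: 0% = DMSO wells and 100% = Ran loaded with GDP instead of GTP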
KLK7 zymogen act: activators of human kallikrein-7 zymogen | P49862 | 0.9% of 370,000 active | purified proKLK7, EDANS-DABCYL substrate fluorescence; 100% is mature enzyme control, 0% vehicle | activation, % at 7 µM;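 active means activation above the mean of all tested compounds plus 3 SD, computed per campaign excluding outliers beyond control limits, cut at about 13% in these data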
Target sequence (P49862 whole entry, looked up): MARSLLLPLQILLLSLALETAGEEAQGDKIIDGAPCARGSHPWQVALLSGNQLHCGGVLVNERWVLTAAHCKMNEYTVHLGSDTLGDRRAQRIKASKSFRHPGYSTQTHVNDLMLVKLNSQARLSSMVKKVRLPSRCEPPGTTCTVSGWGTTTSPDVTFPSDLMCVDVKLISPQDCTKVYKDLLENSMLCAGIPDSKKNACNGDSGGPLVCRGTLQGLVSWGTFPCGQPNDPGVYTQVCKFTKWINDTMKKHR
Runt-SMMHC FRET: Runt domain-CBFb-SMMHC interaction inhibition | 0.74% of 220,000 active | Cerulean-Runt/Venus-CBFb-SMMHC FRET ratio 530/480, 1 h | inhibition, % at 20 µM | AID 1434;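 active means mean inhibition across duplicate retests at 20 µM reaching about 50%, limit read from the data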;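 further: 0% = DMSO wells and 100% = wells with excess untagged CBFb-SMMHC; inhibitors lower the FRET ratio by blocking Runt binding to CBFb-SMMHC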
MEX-5 binding: C. elegans MEX-5 TCR-2 RNA binding activity; Q9XUB2; MEX-5/FITC-TCR2 RNA binding, fluorescence polarization; stronger effect = lower value; activity score (negative = inhibition of binding), % at 10 µM; 0.38% of 300,000 active; AID 1832;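 active means inhibition past about -25% in most replicates, and total fluorescence under double the plate's negative control median, limit read from the data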;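 further: 0% = DMSO and -100% = 5 µM competing unlabeled TCR2 RNA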
Target sequence (Q9XUB2 whole entry, looked up): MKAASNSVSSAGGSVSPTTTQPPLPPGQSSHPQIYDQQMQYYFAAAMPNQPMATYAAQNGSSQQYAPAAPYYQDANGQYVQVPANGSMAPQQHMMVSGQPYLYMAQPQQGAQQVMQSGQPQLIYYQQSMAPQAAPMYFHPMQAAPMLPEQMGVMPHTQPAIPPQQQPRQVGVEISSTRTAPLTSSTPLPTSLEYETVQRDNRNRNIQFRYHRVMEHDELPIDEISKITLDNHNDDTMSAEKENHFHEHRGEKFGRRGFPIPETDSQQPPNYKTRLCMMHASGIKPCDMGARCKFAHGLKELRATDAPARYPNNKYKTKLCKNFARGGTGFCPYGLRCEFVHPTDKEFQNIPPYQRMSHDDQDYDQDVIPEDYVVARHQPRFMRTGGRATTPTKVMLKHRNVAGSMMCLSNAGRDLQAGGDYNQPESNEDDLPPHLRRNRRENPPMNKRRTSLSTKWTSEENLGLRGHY
proKLK7 act conf: confirmation of human kallikrein-7 zymogen activators; 68% of 3,200 active; shares compounds with KLK7 zymogen act; AID 686949; purified proKLK7, EDANS-DABCYL substrate fluorescence; scaled: vehicle 0, mature enzyme 100; activation, % at 7 µM;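 active means activation, as change over the incubation, above the mean of all tested compounds plus 3 SD, cut at about 13% in these data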
EDANS-DABCYL int: counter-screen for kallikrein-7 activators: EDANS-DABCYL optical interference; EDANS-DABCYL substrate fluorescence interference, no enzyme, 4 h; solvent 0%, active enzyme control 100%; 80% of 3,200 active; activation, % at 7 µM; shares compounds with KLK7 zymogen act;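 active means activation above the all-compound mean plus 3 SD, ignoring values outside control-based bounds, cut at about 4.8% in these data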;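 further: value is the 4 h activation minus the activation read at time zero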
K7 EDANS ctr: EDANS fluorescence interference in dose response, no enzyme; EC50, µM; EDANS-DABCYL peptide fluorescence interference; 20% of 250 active; AID 720493; shares compounds with KLK7 zymogen act;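 active means compounds that raise the fluorescence signal in this interference counterscreen, with EC50 at or below 10 µM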;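 further: intact quenched peptide substrate alone read at 355 nm excitation and 520 nm emission; signal is fluorescence gain from T0 to T4 after four hours at room temperature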
* marks the source's active call; other numbers are inactive results. An excerpt weighted towards active compounds, which were near 2.1% of everything screened.

How did FC(F)(F)c1cc(C(F)(F)F)c2ccc(Oc3ccccc3)nc2n1 do in these assays?
RanGTP-Impb inh: 3; KLK7 zymogen act: 0; Runt-SMMHC FRET: 1; MEX-5 binding: -3

What do the screens show for `C=COC(=O)c1sc2nc(C)cc(C)c2c1N`?
Runt-CBFb FRET: 5; RanGTP-Impb inh: -1; KLK7 zymogen act: 5; Runt-SMMHC FRET: 20; MEX-5 binding: -1

What do the screens show for `CCc1cc2c(=O)c(-c3nc4ccccc4n3C)c(C)oc2c(CN2CCN(C)CC2)c1O`?
Runt-CBFb FRET: 1; RanGTP-Impb inh: -2; Runt-SMMHC FRET: 5; MEX-5 binding: -2

Results for CNc1cncc(-c2ccccc2NC(C)=O)n1 ?
KLK7 zymogen act: 6

What do the screens show for `Cc1cc(=O)oc2c(CN3CCN(CCO)CC3)c(O)ccc12`?
RanGTP-Impb inh: 0; KLK7 zymogen act: 120*; MEX-5 binding: 1; proKLK7 act conf: 65*; EDANS-DABCYL int: 69*

How did CNC(=S)NNC(=O)c1cccc(N(C)C)c1 do in these assays?
Runt-CBFb FRET: 0; RanGTP-Impb inh: -2; KLK7 zymogen act: 14*; Runt-SMMHC FRET: -3; MEX-5 binding: -5; proKLK7 act conf: 13*; EDANS-DABCYL int: 12*

Results for COC(=O)C[C@H]1CC[C@H]2[C@H](COc3ccc(NS(=O)(=O)c4ccccc4C)cc3C(=O)N2C)O1 ?
KLK7 zymogen act: 0

How did Cc1cc(N2CCC(N(C)C3CCCC3)CC2)nc2cc(O)ccc12 do in these assays?
Runt-CBFb FRET: 11; RanGTP-Impb inh: 1; KLK7 zymogen act: 16*; Runt-SMMHC FRET: 28; MEX-5 binding: 0; proKLK7 act conf: 25*; EDANS-DABCYL int: 31*

What do the screens show for `COc1ccc(C2C(C(=O)N3CCOCC3)=C(C)NC3=C2C(=O)CC(C)(C)C3)c(OC)c1` (centres undefined)?
Runt-CBFb FRET: 2; RanGTP-Impb inh: inconclusive; KLK7 zymogen act: 18*; Runt-SMMHC FRET: 10; MEX-5 binding: -1; proKLK7 act conf: 31*; EDANS-DABCYL int: 20*; K7 EDANS ctr: >23

Results for Cc1cc(C)c(NC(=O)CN(C)C(=O)CCC(=O)c2ccc(C)s2)c(C)c1 ?
KLK7 zymogen act: 0

How did CNc1cncc(-c2cccnc2)n1 do in these assays?
KLK7 zymogen act: 67*; proKLK7 act conf: 76*; EDANS-DABCYL int: 79*

How did CN(Cc1cccs1)S(=O)(=O)c1ccc(Cl)cc1F do in these assays?
KLK7 zymogen act: 0

Results for Cc1ccc(Cl)cc1NC(=O)C1CCCCC1C(=O)O (centres undefined) ?
Runt-CBFb FRET: 2; RanGTP-Impb inh: 0; KLK7 zymogen act: 15*; Runt-SMMHC FRET: 0; MEX-5 binding: -3; proKLK7 act conf: 2; EDANS-DABCYL int: 0

Results for CN1Cc2nnn(Cc3ccccc3)c2-c2cc(N3CCCC3)ccc2S1(=O)=O ?
KLK7 zymogen act: -4

What do the screens show for `COc1cc(C2Nc3ccccc3C(=O)N2NS(C)(=O)=O)ccc1O` (centres undefined)?
Runt-CBFb FRET: 2; RanGTP-Impb inh: 2; KLK7 zymogen act: 27*; Runt-SMMHC FRET: 1; MEX-5 binding: 1; proKLK7 act conf: 5; EDANS-DABCYL int: 6.8*

What do the screens show for `COc1ccc(-n2nc(N)c(C(N)=O)n2)cc1`?
Runt-CBFb FRET: 1; RanGTP-Impb inh: -6; KLK7 zymogen act: 26*; Runt-SMMHC FRET: 4; MEX-5 binding: 2; proKLK7 act conf: 23*; EDANS-DABCYL int: 21*

What do the screens show for `Cc1cc(C(=O)O[C@@H]2CCC[C@@]3(C(=O)N(Cc4ccccc4)c4ccccc43)[C@H]2NC(=O)CCc2ccccc2)no1`?
KLK7 zymogen act: 0

What do the screens show for `CCN1CCN(Cc2ccc(NC(=O)c3ccc(C)c(NC(=O)c4ccno4)c3)cc2C(F)(F)F)CC1`?
Runt-CBFb FRET: 1; RanGTP-Impb inh: -1; KLK7 zymogen act: 1; Runt-SMMHC FRET: 3; MEX-5 binding: 3

How did Cn1c(SCC(=O)Nc2ccc(NC(=O)c3cccs3)cc2)nnc1-c1ccncc1 do in these assays?
Runt-CBFb FRET: -1; RanGTP-Impb inh: 1; KLK7 zymogen act: 51*; Runt-SMMHC FRET: 2; MEX-5 binding: 0; proKLK7 act conf: 1; EDANS-DABCYL int: 0

Results for COc1cc(/C=C/c2nc3ccccc3c(=O)[nH]2)ccc1O ?
KLK7 zymogen act: 17*; proKLK7 act conf: -1; EDANS-DABCYL int: 3

How did Oc1c(Br)cc(Br)cc1/C=N/n1c(-c2ccccc2)n[nH]c1=S do in these assays?
RanGTP-Impb inh: -6; KLK7 zymogen act: -1; MEX-5 binding: 4

Results for Cc1cc(-n2c(=O)c(C#N)cc3c(=O)n4ccccc4nc32)no1 ?
Runt-CBFb FRET: 12; RanGTP-Impb inh: 161*; KLK7 zymogen act: 22*; Runt-SMMHC FRET: 65*; MEX-5 binding: -15; proKLK7 act conf: 30*; EDANS-DABCYL int: 57*

Results for COC(=O)c1ccc(CNc2ccc(C(C)=O)cc2)cc1 ?
KLK7 zymogen act: 0

How did CC(=O)/C=C(\C)Nc1ccc(-c2cnc(-c3ccccc3)o2)cc1 do in these assays?
Runt-CBFb FRET: 0; RanGTP-Impb inh: -4; KLK7 zymogen act: 57*; Runt-SMMHC FRET: 4; MEX-5 binding: -2; proKLK7 act conf: 63*; EDANS-DABCYL int: 64*

How did Cc1ccccc1-n1c(=O)c(C#N)cc2c(=O)n3ccccc3nc21 do in these assays?
Runt-CBFb FRET: 19; RanGTP-Impb inh: 128*; KLK7 zymogen act: 13*; Runt-SMMHC FRET: 59*; MEX-5 binding: -13; proKLK7 act conf: 71*; EDANS-DABCYL int: 73*

What do the screens show for `CN(C(=O)COC(=O)c1ccccc1NCCO)C1CCS(=O)(=O)C1` (centres undefined)?
RanGTP-Impb inh: 3; KLK7 zymogen act: 14*; MEX-5 binding: 0; proKLK7 act conf: 40*; EDANS-DABCYL int: 42*

Results for Cc1cc(C)cc(C(=O)Nc2nc3ccccc3[nH]2)c1 ?
RanGTP-Impb inh: -1; KLK7 zymogen act: 0; MEX-5 binding: 0

What do the screens show for `Cc1[nH]c2ccccc2c1/C=N/NC(=O)c1ccccc1`?
RanGTP-Impb inh: 1; KLK7 zymogen act: 0; MEX-5 binding: -2

What do the screens show for `S=C(Nc1ccc(Cl)cc1)OC1CCC12CCC(c1ccccc1)CC2` (centres undefined)?
KLK7 zymogen act: 0

Screening results from PubChem.
